Experimental data as given in ChEMBL document CHEMBL1129074, “Inhibitors of human immunodeficiency virus type 1 derived from gp41 transmembrane protein: structure--activity studies” (J Med Chem, 1996).
Square brackets hold non-standard residues; d marks the D form. Peptide text beside a SMILES is read from it. Ahx = NCCCCCC(=O)O

What was measured:
[1] = system: MT4; test: Inhibitory potency of gp41 fragment against HIV-1 induced cytopathic effect in MT-4 cell assay at 6.4 uM; format: functional; conditions: Homo sapiens
[2] = system: MT4; test: Inhibitory potency of gp41 fragment against HIV-1 induced cytopathic effect in MT-4 cell assay at 40 uM; format: functional; conditions: Homo sapiens
[3] = system: MT4; test: Inhibitory potency of gp41 fragment against HIV-1 induced cytopathic effect in MT-4 cell assay at 5 uM; format: functional; conditions: Homo sapiens
[4] = system: MT4; test: Inhibitory potency of gp41 fragment against HIV-1 induced cytopathic effect in MT-4 cell assay at 80 uM; format: functional; conditions: Homo sapiens
[5] = system: MT4; test: (§1) Inhibitory potency of gp41 fragment against HIV-1 induced cytopathic effect in MT-4 cell assay at 20 uM; format: functional; conditions: Homo sapiens
How it was run: (§2)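 MT4 cells (exponential growth) at 5×10^5 cells/mL infected with HIV-1 IIIB (100× TCID50) for 1 h at 37 °C, diluted 6-fold, added to serially diluted peptide in RPMI 1640/FCS medium; mock-infected controls. After 5 days at 37 °C, 5% CO2, cells lysed with Nonidet-40 and DNA content read by propidium iodide. Inhibition = restoration of infected-cell growth relative to uninfected controls; cytotoxicity measured in parallel.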

[6] = system: MT4; test: Inhibitory potency of gp41 fragment against HIV-1 induced cytopathic effect in MT-4 cell assay at 16 uM; format: functional; conditions: Homo sapiens
[7] = system: MT4; test: Inhibitory potency of gp41 fragment against HIV-1 induced cytopathic effect in MT-4 cell assay; format: functional, cell-based; conditions: Homo sapiens
[8] = system: MT4; test: as §1; format: functional, Homo sapiens; conditions: Homo sapiens, MT4; how it was run: as §2
[9] = system: MT4; test: Inhibitory potency of gp41 fragment against HIV-1 induced cytopathic effect in MT-4 cell assay at 8 uM; format: functional; conditions: Homo sapiens
[10] = system: MT4; test: Inhibitory potency of gp41 fragment against HIV-1 induced cytopathic effect in MT-4 cell assay at 200 uM; format: functional; conditions: Homo sapiens

CCCCCCCCCCCCC(N)C(=O)N[C@@H](CC(C)C)C(=O)N[C@@H](CCC(N)=O)C(=O)N[C@@H](CC(C)C)C(=O)N[C@H](C(=O)N[C@H](C(=O)N[C@@H](Cc1c[nH]c2ccccc12)C(=O)NCC(=O)N[C@H](C(=O)N[C@@H](CCCCN)C(=O)N[C@@H](CCC(N)=O)C(=O)N[C@@H](CC(C)C)C(=O)N[C@@H](CCC(N)=O)C(=O)N[C@@H](C)C(=O)N[C@@H](CCCN=C(N)N)C(=O)N[C@H](C(=O)O)[C@@H](C)CC)[C@@H](C)CC)C(C)C)[C@@H](C)O (some centres undefined) (HELM PEPTIDE1{[CCCCCCCCCCCCC(N)C(=O)[*:2]].L.Q.L.T.V.W.G.I.K.Q.L.Q.A.R.I}$$$$V2.0)
inhibition at 6.4 µM [1]: 37%

CC[C@H](C)[C@H](NC(=O)[C@H](CCCN=C(N)N)NC(=O)[C@H](C)NC(=O)[C@H](CCC(N)=O)NC(=O)[C@H](CC(C)C)NC(=O)[C@H](CCC(N)=O)NC(=O)[C@H](CCCCN)NC(=O)[C@@H](NC(=O)CNC(=O)[C@H](Cc1c[nH]c2ccccc12)NC(=O)[C@@H](NC(=O)[C@@H](NC(=O)[C@H](CC(C)C)NC(=O)[C@H](CCC(N)=O)NC(=O)CCCCCN)[C@@H](C)O)C(C)C)[C@@H](C)CC)C(=O)O (HELM PEPTIDE1{[NCCCCCC(=O)[*:2]].Q.L.T.V.W.G.I.K.Q.L.Q.A.R.I}$$$$V2.0)
inhibition at 40 µM [2]: 11%

CC[C@H](C)[C@H](NC(=O)CNC(=O)[C@H](Cc1c[nH]c2ccccc12)NC(=O)[C@@H](NC(=O)[C@@H](NC(=O)[C@H](CC(C)C)NC(=O)[C@H](CCC(N)=O)NC(=O)[C@H](CC(C)C)NC(=O)[C@H](CC(C)C)NC(=O)[C@H](Cc1c[nH]cn1)NC(=O)[C@H](CCC(N)=O)NC(=O)[C@H](CCC(N)=O)NC(=O)[C@H](C)NC(=O)[C@H](CCC(=O)O)NC(=O)[C@@H](NC(=O)[C@H](C)NC(=O)[C@H](CCCN=C(N)N)NC(=O)[C@H](CC(C)C)NC(=O)[C@H](CC(C)C)NC(=O)[C@H](CC(N)=O)NC(=O)[C@@H](N)CC(N)=O)[C@@H](C)CC)[C@@H](C)O)C(C)C)C(=O)N[C@@H](CCCCN)C(=O)N[C@@H](CCC(N)=O)C(=O)N[C@@H](CC(C)C)C(=O)N[C@@H](CCC(N)=O)C(=O)N[C@@H](C)C(=O)N[C@@H](CCCN=C(N)N)C(=O)N[C@H](C(=O)N[C@@H](CC(C)C)C(=O)N[C@@H](C)C(=O)N[C@H](C(=O)N[C@@H](CCC(=O)O)C(=O)O)C(C)C)[C@@H](C)CC (H-NNLLRAIEAQQHLLQLTVWGIKQLQARILAVE-OH)
inhibition at 5 µM [3]: 37%

CC[C@H](C)[C@H](NC(=O)[C@H](CCCN=C(N)N)NC(=O)[C@H](C)NC(=O)[C@H](CCC(N)=O)NC(=O)[C@H](CC(C)C)NC(=O)[C@H](CCC(N)=O)NC(=O)CCCCCNC(=O)CCCCCNC(=O)[C@@H](NC(=O)[C@@H](NC(=O)[C@H](CC(C)C)NC(=O)[C@H](CCC(N)=O)NC(=O)[C@H](CC(C)C)NC(=O)[C@H](CC(C)C)NC(=O)[C@H](Cc1c[nH]cn1)NC(=O)[C@H](CCC(N)=O)NC(C)=O)[C@@H](C)O)C(C)C)C(=O)N[C@@H](CC(C)C)C(=O)N[C@@H](C)C(=O)N[C@H](C(=O)N[C@@H](CCC(=O)O)C(=O)O)C(C)C (HELM PEPTIDE1{[ac].Q.H.L.L.Q.L.T.V.[O=C(CCCCCN[*:1])[*:2]].[O=C(CCCCCN[*:1])[*:2]].Q.L.Q.A.R.I.L.A.V.E}$$$$V2.0)
inhibition at 80 µM [4]: 27%

CC[C@H](C)[C@H](NC(=O)[C@H](CCCN=C(N)N)NC(=O)[C@H](C)NC(=O)[C@H](CCC(N)=O)NC(=O)[C@H](CC(C)C)NC(=O)[C@H](CCC(N)=O)NC(=O)[C@H](CCCCN)NC(=O)[C@@H](NC(=O)CNC(=O)[C@H](Cc1c[nH]c2ccccc12)NC(=O)[C@@H](NC(=O)[C@@H](NC(=O)[C@H](CC(C)C)NC(=O)[C@H](CCC(N)=O)NC(=O)[C@H](CC(C)C)NC(=O)CCCCCN)[C@@H](C)O)C(C)C)[C@@H](C)CC)C(=O)O (HELM PEPTIDE1{[NCCCCCC(=O)[*:2]].L.Q.L.T.V.W.G.I.K.Q.L.Q.A.R.I}$$$$V2.0)
inhibition at 40 µM [2]: 33%

CC[C@H](C)[C@H](NC(=O)CNC(=O)[C@H](Cc1c[nH]c2ccccc12)NC(=O)[C@@H](NC(=O)[C@@H](NC(=O)[C@H](CC(C)C)NC(=O)[C@H](CCC(N)=O)NC(=O)[C@H](CC(C)C)NC(=O)[C@H](CC(C)C)NC(=O)CNC(=O)CNC(=O)[C@H](CS)NC(C)=O)[C@@H](C)O)C(C)C)C(=O)N[C@@H](CCCCN)C(=O)N[C@@H](CCC(N)=O)C(=O)N[C@@H](CC(C)C)C(=O)N[C@@H](CCC(N)=O)C(=O)N[C@@H](C)C(=O)N[C@@H](CCCN=C(N)N)C(=O)N[C@H](C(=O)N[C@@H](CC(C)C)C(=O)O)[C@@H](C)CC (Ac-CGGLLQLTVWGIKQLQARIL-OH)
inhibition at 20 µM [5]: 30%

CCCCCCCCCCCCC(N)C(=O)N[C@@H](CCC(N)=O)C(=O)N[C@@H](CC(C)C)C(=O)N[C@H](C(=O)N[C@H](C(=O)N[C@@H](Cc1c[nH]c2ccccc12)C(=O)NCC(=O)N[C@H](C(=O)N[C@@H](CCCCN)C(=O)N[C@@H](CCC(N)=O)C(=O)N[C@@H](CC(C)C)C(=O)N[C@@H](CCC(N)=O)C(=O)N[C@@H](C)C(=O)N[C@@H](CCCN=C(N)N)C(=O)N[C@H](C(=O)O)[C@@H](C)CC)[C@@H](C)CC)C(C)C)[C@@H](C)O (some centres undefined) (HELM PEPTIDE1{[CCCCCCCCCCCCC(N)C(=O)[*:2]].Q.L.T.V.W.G.I.K.Q.L.Q.A.R.I}$$$$V2.0)
inhibition at 16 µM [6]: 32% | IC50 [7]: 8.9 µM

CCCCCCCCCCCCC(N)C(=O)N[C@@H](CCC(N)=O)C(=O)N[C@@H](Cc1c[nH]cn1)C(=O)N[C@@H](CC(C)C)C(=O)N[C@@H](CC(C)C)C(=O)N[C@@H](CCC(N)=O)C(=O)N[C@@H](CC(C)C)C(=O)N[C@H](C(=O)N[C@H](C(=O)N[C@@H](Cc1c[nH]c2ccccc12)C(=O)NCC(=O)N[C@H](C(=O)N[C@@H](CCCCN)C(=O)N[C@@H](CCC(N)=O)C(=O)N[C@@H](CC(C)C)C(=O)N[C@@H](CCC(N)=O)C(=O)N[C@@H](C)C(=O)N[C@@H](CCCN=C(N)N)C(=O)N[C@H](C(=O)N[C@@H](CC(C)C)C(=O)N[C@@H](C)C(=O)N[C@H](C(=O)N[C@@H](CCC(=O)O)C(=O)N[C@@H](CCCN=C(N)N)C(=O)N[C@@H](Cc1ccc(O)cc1)C(=O)N[C@@H](CC(C)C)C(=O)N[C@@H](CCCCN)C(=O)N[C@@H](CC(=O)O)C(=O)N[C@@H](CCC(N)=O)C(=O)O)C(C)C)[C@@H](C)CC)[C@@H](C)CC)C(C)C)[C@@H](C)O (some centres undefined) (HELM PEPTIDE1{[CCCCCCCCCCCCC(N)C(=O)[*:2]].Q.H.L.L.Q.L.T.V.W.G.I.K.Q.L.Q.A.R.I.L.A.V.E.R.Y.L.K.D.Q}$$$$V2.0)
inhibition at 20 µM [8]: 0% | inhibition at 5 µM [3]: 10% | inhibition at 8 µM [9]: 15%

CC[C@H](C)[C@H](N)C(=O)N[C@@H](CCCCN)C(=O)N[C@@H](CCC(N)=O)C(=O)N[C@@H](CC(C)C)C(=O)N[C@@H](CCC(N)=O)C(=O)N[C@@H](C)C(=O)N[C@@H](CCCN=C(N)N)C(=O)N[C@H](C(=O)N[C@@H](CC(C)C)C(=O)N[C@@H](C)C(=O)N[C@H](C(=O)N[C@@H](CCC(=O)O)C(=O)N[C@@H](CCCN=C(N)N)C(=O)N[C@@H](Cc1ccc(O)cc1)C(=O)N[C@@H](CC(C)C)C(=O)N[C@@H](CCCCN)C(=O)N[C@@H](CC(=O)O)C(=O)N[C@@H](CCC(N)=O)C(=O)O)C(C)C)[C@@H](C)CC (H-IKQLQARILAVERYLKDQ-OH)
inhibition at 200 µM [10]: 0%

CC[C@H](C)[C@H](NC(=O)CCCCCNC(=O)CCCCCNC(=O)CCCCCNC(=O)[C@H](CC(C)C)NC(=O)[C@H](CCC(N)=O)NC(=O)[C@H](CC(C)C)NC(=O)[C@H](CC(C)C)NC(=O)[C@H](Cc1c[nH]cn1)NC(=O)[C@H](CCC(N)=O)NC(C)=O)C(=O)N[C@@H](CCCCN)C(=O)N[C@@H](CCC(N)=O)C(=O)N[C@@H](CC(C)C)C(=O)N[C@@H](CCC(N)=O)C(=O)N[C@@H](C)C(=O)N[C@@H](CCCN=C(N)N)C(=O)N[C@H](C(=O)N[C@@H](CC(C)C)C(=O)N[C@@H](C)C(=O)N[C@H](C(=O)N[C@@H](CCC(=O)O)C(=O)O)C(C)C)[C@@H](C)CC (Ac-QHLLQL[Ahx][Ahx][Ahx]IKQLQARILAVE-OH)
inhibition at 200 µM [10]: 0%

CC[C@H](C)[C@H](NC(=O)CNC(=O)[C@H](Cc1c[nH]c2ccccc12)NC(=O)[C@@H](NC(=O)[C@@H](NC(=O)[C@H](CC(C)C)NC(=O)[C@H](CCC(N)=O)NC(=O)[C@H](CC(C)C)NC(=O)[C@H](CC(C)C)NC(=O)[C@H](Cc1c[nH]cn1)NC(=O)[C@H](CCC(N)=O)NC(=O)[C@H](CCC(N)=O)NC(=O)[C@H](C)NC(=O)[C@H](CCC(=O)O)NC(=O)[C@@H](NC(=O)[C@H](C)NC(=O)[C@H](CCCN=C(N)N)NC(=O)[C@H](CC(C)C)NC(=O)[C@H](CC(C)C)NC(=O)[C@H](CC(N)=O)NC(=O)[C@H](CC(N)=O)NC(C)=O)[C@@H](C)CC)[C@@H](C)O)C(C)C)C(=O)N[C@@H](C)C(=O)N[C@@H](C)C(=O)N[C@@H](CC(C)C)C(=O)N[C@@H](CCC(N)=O)C(=O)N[C@@H](C)C(=O)N[C@@H](CCCN=C(N)N)C(=O)N[C@H](C(=O)N[C@@H](C)C(=O)N[C@@H](C)C(=O)N[C@H](C(=O)N[C@@H](CCC(=O)O)C(=O)N[C@@H](C)C(=O)N[C@@H](Cc1ccc(O)cc1)C(=O)N[C@@H](CC(C)C)C(=O)N[C@@H](C)C(=O)N[C@@H](C)C(=O)N[C@@H](CCC(N)=O)C(=O)O)C(C)C)[C@@H](C)CC (Ac-NNLLRAIEAQQHLLQLTVWGIAALQARIAAVEAYLAAQ-OH)
inhibition at 20 µM [5]: 22%
